{
  "source": "ChEMBL document CHEMBL4017535",
  "about": "(J Med Chem, 2017)",
  "key": {"Mus musculus": {"tested_on": "Mus musculus", "test": "Toxicity in NOD.SCID mouse assessed as maximum mean body weight loss at 8 mg/kg, iv qd for every 7 days (reference value: 9%)", "assay_type": "organism-based", "conditions": "in vivo, 168 h"}, "[1]": {"test": "Toxicity in iv dosed NOD.SCID mouse xenografted with gamma-irradiated human Kasumi-1 cells administered as […] for every 7 days", "assay_type": "organism-based", "conditions": "in vivo", "outline": "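Kasumi-1 AML xenograft in mice; dosing intravenous once every 7 days at 8 mg/kg.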"}},
  "data": [
    {"smiles": "Nc1ncn([C@@H]2O[C@H](CO)[C@@H](O)[C@H]2O)c(=O)n1", "note": "[AZACITIDINE]", "values": [
      {"measurement": "Activity", "setting": "Mus musculus", "result": 1, "unit": "%"},
      {"measurement": "MTD at 168 h", "setting": "[1]", "result": 8, "unit": "mg/kg"}
    ]}
  ]
}
